# Screening data as filed in PubChem.
# This is a sample that favours compounds with a hit; in the whole collection about 1.8% have one here.
# NR2E3 ag-1: human photoreceptor-specific nuclear receptor agonism; CHO-S Gal4-NCOR/VP16-NR2E3 two-hybrid, luciferase; 360,000 compounds, 0.35% hits; inhibition of corepressor binding, % at 3.98 µM; AID 602229;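 active = inhibition above the mean of all tested compounds plus 3 SD, cut at about 70% in these data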;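 also: 0% = DMSO with NR2E3 transfected cells and 100% = cells lacking NR2E3 construct; higher means lower luciferase signal from less NR2E3 corepressor binding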
# Target sequence (Q9Y5X4 whole entry, looked up, the tested form may be a part): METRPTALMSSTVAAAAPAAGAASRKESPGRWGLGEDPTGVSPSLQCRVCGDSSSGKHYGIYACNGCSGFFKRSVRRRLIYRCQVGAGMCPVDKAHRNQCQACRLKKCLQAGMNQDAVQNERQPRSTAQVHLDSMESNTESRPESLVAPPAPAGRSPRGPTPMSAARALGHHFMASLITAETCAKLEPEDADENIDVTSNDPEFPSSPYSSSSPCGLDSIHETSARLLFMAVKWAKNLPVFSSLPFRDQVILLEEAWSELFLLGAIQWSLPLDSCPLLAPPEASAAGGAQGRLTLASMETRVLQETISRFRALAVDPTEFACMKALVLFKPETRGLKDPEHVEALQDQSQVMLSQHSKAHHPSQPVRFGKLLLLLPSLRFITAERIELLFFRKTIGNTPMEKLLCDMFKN
# 697 NFkB inh: inhibitors of the PMA/ionomycin-induced NF-kB reporter in 697 B cells; 697 B-cell NF-kB luciferase reporter, 16 h; AID 435022; inhibition, % at 4 µM; 330,000 compounds, 0.33% hits; in the data active = inhibition above about 35%
# NR2E3 ag-2: NR2E3 (human) agonism; Q9Y5X4; GST-NR2E3/biotin-RetCOR TR-FRET, 1536-well; inhibition of corepressor binding, % at 4.78 µM; 320,000 compounds, 0.12% hits; AID 2300;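 active = percent inhibition above the cutoff of mean plus 3 SD of all tested compounds, set per screening campaign, cut at about 20% in these data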;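 also: 0% = DMSO wells and 100% = biotin wells as full block of FRET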
#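 Test system – NR2E3–RetCOR corepressor complex · Quantity – NR2E3 fusion 1.35 nM · Buffer or medium – Tris pH 7.5 · Incubation – Compound–protein incubation for 5 h at 4 °C · Technique – TR-FRET, Eu(K)-anti-GST donor, streptavidin-D2 acceptor, ex 340, em 617/671 nm · Evaluation – percent inhibition of 671/617 nm emission ratio versus biotin and DMSO controls · Plate – 1536-well format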
# GalR3 antag: blocks the human galanin receptor 3; O60755; HEK293 GalR3-CNG cAMP membrane potential fluorescence; galR3 body fused to GalR1 C-terminus; inhibition, % at 3 µM; 360,000 compounds, 0.44% hits; AID 651719;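 active = inhibition above the screen-wide average plus 3 SD, cut at about 13% in these data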;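 also: forskolin and galanin both at EC90 stimulate the cells; cAMP rise reported by CNG channel membrane potential dye signal; 0% = forskolin plus galanin with DMSO and 100% = forskolin alone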
# Gli-Sufu block: Gli-Sufu pathway antagonism | 340,000 compounds, 0.74% hits | Sufu-KO-LIGHT fibroblasts, Gli luciferase reporter luminescence | inhibition, % at 5 µM;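 active = inhibition above about 55%, limit read from the data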;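 also: 0% = DMSO-treated cells and 100% = wells with medium but no cells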
# Jurkat NFkB inh: lowers PMA/ionomycin-induced NF-kB signal in Jurkat cells; PMA/ionomycin-induced NF-kB luciferase reporter, luminescence; inhibition, % at 4 µM; 330,000 compounds, 0.53% hits; AID 435003; in the data active = inhibition above about 50%
# Jurkat NFkB conf: inhibitors of the PMA/ionomycin-induced NF-kB reporter in Jurkat cells, retest; inhibition, % at 4 µM; 2,700 compounds, 27% hits; shares compounds with Jurkat NFkB inh; Jurkat NF-kB luciferase, 16 h;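 active = inhibition reaching about 45% at 4 µM in either replicate, limit read from the data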;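 also: plate controls were PMA/ionomycin stimulated DMSO wells for no effect and unstimulated DMSO wells for full effect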
# 697 NFkB conf: inhibitors of the PMA/ionomycin-induced NF-kB reporter in 697 B cells, retest | shares compounds with 697 NFkB inh | 697 B-cell NF-kB luciferase, 16 h | inhibition, % at 4 µM | 2,000 compounds, 35% hits | AID 449746; in the data active = inhibition mostly above about 28%, no sharp cut-off; inactive = mostly below about 22%
# Gli-Sufu confirm: confirmation of Gli-SUFU pathway antagonists. shares compounds with Gli-Sufu block. Sufu-KO-LIGHT cells, Gli luciferase reporter, luminescence. inhibition, % at 5 µM. 2,500 compounds, 40% hits. AID 602428;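 active = mean inhibition at 5 µM reaching about 45%, limit read from the data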;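 also: plate controls were DMSO-treated cells for no effect and wells lacking cells for full effect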
# SufuKO cytotox: counter-screen for Gli-SUFU antagonists: cytotoxicity; 2,500 compounds, 32% hits; shares compounds with Gli-Sufu block; cytotoxicity, % at 5 µM; Sufu-KO-LIGHT cells cytotoxicity, ATP luminescence;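 active = mean cytotoxicity at 5 µM above about 25%, limit read from the data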;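 also: cells exposed to compound overnight for roughly 16 to 18 hours; plate controls were DMSO wells with cells for no effect and medium without cells for full effect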
# Wnt3a cs: Wnt3a reporter inhibition counter-screen | shares compounds with Gli-Sufu block | Wnt-LIGHT cells, Wnt3a-driven luciferase reporter, luminescence | 2,500 compounds, 20% hits | inhibition, % at 6.25 µM;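 active = mean inhibition above about 25%, limit read from the data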
# NR2E3 ag confirm: NR2E3 agonism confirmed in two-hybrid assay; shares compounds with NR2E3 ag-1; CHO-S mammalian two-hybrid NR2E3-NCOR, luciferase luminescence; inhibition, % at 3.98 µM; 2,300 compounds, 51% hits;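 active = average inhibition above a cutoff equal to the mean inhibition of all tested compounds plus one SD, cut at about 70% in these data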;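 also: 0% = DMSO in NR2E3 cells and 100% = DMSO in cells lacking NR2E3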
# VP16 counter: GAL4-VP16 reporter inhibition in NR2E3 agonist counterscreen; shares compounds with NR2E3 ag-1; CHO-S GAL4-VP16 luciferase reporter, luminescence; inhibition, % at 3.98 µM; 2,300 compounds, 29% hits; AID 624379;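 active = mean inhibition above a cutoff equal to the average over all tested compounds plus one standard deviation, cut at about 70% in these data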;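 also: luciferase from a UAS reporter driven by GAL4-VP16 transactivation; 0% = DMSO with VP16-transfected cells and 100% = DMSO with cells lacking VP16; higher means less reporter light so more repression of VP16 activity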
# GalR3 antag conf: GalR3 (human) antagonism, confirmation | HEK293 GalR3 CNG cAMP biosensor, membrane potential fluorescence; galR3 fused to GalR1 carboxy tail; challenged with forskolin and galanin at EC90 | shares compounds with GalR3 antag | 1,600 compounds, 59% hits | inhibition, % at 3 µM;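 active = inhibition above the primary screen's cutoff, the mean inhibition of all screened compounds plus 3 SD, cut at about 13% in these data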;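 also: 0% = forskolin plus galanin and 100% = forskolin alone with DMSO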
# CNG parental: counter-screen for GalR3 antagonists: nonspecific agonists in parental HEK-CNG cells; shares compounds with GalR3 antag; HEK293-CNG parental cells, cAMP membrane potential fluorescence; normalised: DMSO wells 0%, forskolin wells 100%; activation, % at 3 µM; 1,600 compounds, 10% hits; AID 652268; in the data active = activation above about 1.3%
# The depositor's hits bear a star; . = no result given.
SMILES,NR2E3 ag-1,697 NFkB inh,NR2E3 ag-2,GalR3 antag,Gli-Sufu block,Jurkat NFkB inh,697 NFkB conf,others
CCCCn1c(=N)n(CC(O)COc2cccc(C)c2)c2ccccc21 (stereo not drawn),49,-7,-2,-9,32,19,.,NR2E3 ag confirm=-9;VP16 counter=30
CCn1c(N)nc2c1c(=O)n(C)c(=O)n2C,-1,9,3,4,-7,0,.,
C=CCNC(=S)N/N=C(\C)c1ccccn1,84*,24,-1,-3,84*,78*,.,Jurkat NFkB conf=51*;NR2E3 ag confirm=6;VP16 counter=12
O=C(Nc1ccncc1)c1ccc(Cl)c(S(=O)(=O)N2CCc3ccccc32)c1,-9,-17,3,40*,1,60*,.,Jurkat NFkB conf=79*;GalR3 antag conf=61*;CNG parental=0
C[C@H]1CN([C@@H](C)CO)C(=O)c2cccc(NC(=O)c3ccc(-c4nccs4)cc3)c2O[C@@H]1CN(C)C(=O)NC1CCCCC1,-10,1,.,-4,8,3,.,
CC(C)c1ccc2oc(-c3ccc(N)cc3)nc2c1,-116,-472,4,-4,-140,-225,-400,Jurkat NFkB conf=-144
COc1ccc(N2CCN(C(C)C(=O)N3CC(C)OC(C)C3)CC2)cc1 (stereo not drawn),4,23,-1,5,54,-6,.,Gli-Sufu confirm=13;SufuKO cytotox=6;Wnt3a cs=-2
CCOC(=O)C(=CNc1cc(C)ccc1[N+](=O)[O-])C(=O)OCC,-17,18,1,-4,-1,7,.,
COC(=O)C1CCN(C(=O)c2oc3c(Cl)cc(C)cc3c2C)CC1,-123,-265,-4,-6,-103,-99,-282,
CC(C)(C)c1ccc(/C=N/Nc2ccc(C(=O)O)cc2)cc1,50,-277,0,-4,-10,59*,22,Jurkat NFkB conf=33;NR2E3 ag confirm=65;VP16 counter=-33
O=C(CSc1nnc(-c2ccc(O)cc2)o1)Nc1ccccc1,-138,-75,1,-7,-34,-134,.,
FC(F)(F)c1ccc(Sc2nnc(-c3cccs3)n2CC2CCCO2)nc1 (stereo not drawn),2,-7,2,-6,10,-2,.,
Cn1nc(C(C)(C)C)cc1C(=O)NCc1ccc(N2CCCC2=O)cc1,92*,42*,2,98*,81*,66*,57*,Jurkat NFkB conf=66*;Gli-Sufu confirm=77*;SufuKO cytotox=36*;Wnt3a cs=42*;NR2E3 ag confirm=96*;VP16 counter=87*;GalR3 antag conf=104*;CNG parental=0
Cc1cc(C)nc(/N=C(\N)Nc2ccc(OCc3ccccc3)cc2)n1,39,-53,0,35*,23,51*,.,Jurkat NFkB conf=32;GalR3 antag conf=7;CNG parental=7.8*
COc1cccc2sc(Nc3nc(-c4ccccn4)cs3)nc12,97*,-132,2,.,.,98*,.,Jurkat NFkB conf=32;NR2E3 ag confirm=100*;VP16 counter=-25
Cc1ccc(-c2nc3cc(C)ccc3o2)cc1,-95,-308,1,1,-1,-175,-292,Jurkat NFkB conf=-98
O=S(=O)(NCC1CCCO1)c1ccc(-c2ccc(S(=O)(=O)NCC3CCCO3)cc2)cc1 (stereo not drawn),67,48*,3,97*,74*,70*,83*,Jurkat NFkB conf=69*;Gli-Sufu confirm=67*;SufuKO cytotox=31*;Wnt3a cs=35*;NR2E3 ag confirm=92*;VP16 counter=73*;GalR3 antag conf=106*;CNG parental=-1
